# Assay results from ChEMBL document CHEMBL3272283, “Contraceptive agents from cycloaddition reactions of diarylcyclopropenones and diarylthiirene 1, 1-dioxides” (J Med Chem, 1976).
# The source made the active and inactive calls. The calls are words filed in the database; no cut-off is given here.
# Tests used:
# Rattus norvegicus [1] = assay: Antifertility activity in 1 to 9 days pregnancy Charles River CD rat assessed as reduction in number of viable fetuses at 25 mg/kg, po; assay type: functional
# In short: (§1)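 Adult females (rats: Charles River CD; hamsters: Lakeview LAK/LVG-SVR) kept under reversed light (dark 6 a.m.-6 p.m.). Caged with proven-fertile males at 9:00 a.m.; plug or vaginal sperm at 3:00 p.m. marked day 0. Oral dosing generally days 1-9, groups of five; killed day 11. Living fetuses, resorptions and implantation sites counted against controls. Score by % fewer viable fetuses: A <24%, +1 25-49%, +2 50-74%, +3 75-99%, +4 none living.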
# Rattus norvegicus [2] = assay: Antifertility activity in 1 to 9 days pregnancy Charles River CD rat assessed as abortion of implanted embryos at 25 mg/kg, po qd for 9 days; assay type: functional, organism-based; set-up: dose 25 mg/kg; in short: as §1
# Rattus norvegicus [3] = assay: Antifertility activity in 1 to 9 days pregnancy Charles River CD rat assessed as reduction in number of viable fetuses at 5 mg/kg, po; assay type: functional; in short: as §1
# Hamster [4] = assay: Antifertility activity in 1 to 9 days pregnancy hamster assessed as reduction in number of viable fetuses at 50 mg/kg, po; assay type: functional, Cricetinae; in short: as §1
# Rattus norvegicus [5] = species on record: Rattus norvegicus; assay: Estrogenic activity in adult ovariectomized rat assessed as induction of uterine growth; assay type: functional, organism-based
# Rattus norvegicus [6] = species on record: Rattus norvegicus; assay: Antiestrogenic activity in rat; assay type: functional, organism-based
# Hamster [7] = assay: Uterotrophic activity in hamster; assay type: functional, organism-based; details: Cricetinae; Uterus
# Rattus norvegicus [8] = assay: Antideciduomal activity in pseudopregnant rat administered once in weekly; assay type: functional, organism-based
# Rattus norvegicus [9] = species on record: Rattus norvegicus; assay: Estrogenic activity in rat assessed as increase of uterine weight; assay type: functional, organism-based
# Rattus norvegicus [10] = species on record: Rattus norvegicus; assay: Estrogenic activity in immature rat assessed as induction of vaginal opening; assay type: functional, organism-based
# Oryctolagus cuniculus = species on record: Oryctolagus cuniculus; assay: Estrogenic activity in immature rabbit uterus assessed as Clauberg progestational response; assay type: functional, tissue-based
# Rhesus monkey = assay: Toxicity in rhesus monkey up to 800 mg/kg, po; assay type: organism-based, Macaca mulatta; set-up: dose 800 mg/kg, route oral; details: in vivo
# Hamster [11] = assay: Antifertility activity in 1 to 9 days pregnancy hamster assessed as reduction in number of viable fetuses at 10 mg/kg, po; assay type: functional, Cricetinae; in short: as §1
# Rattus norvegicus [12] = species on record: Rattus norvegicus; assay: Estrogenic activity in immature rat; assay type: functional, organism-based
# Rattus norvegicus [13] = species on record: Rattus norvegicus; assay: Estrogenic activity in adult ovariectomized rat; assay type: functional, organism-based
# Rattus norvegicus [14] = species on record: Rattus norvegicus; assay: Estrogenic activity in adult ovariectomized rat assessed as induction of vaginal opening and cornification; assay type: functional, organism-based
# Canis familiaris = species on record: Canis familiaris; assay: Effect on mating behavior in spayed dog; details: Canis lupus familiaris
# Rattus norvegicus [15] = assay: Antifertility activity in 1 to 9 days pregnancy Charles River CD rat assessed as reduction in number of viable fetuses at 50 mg/kg, po; assay type: functional; in short: as §1
Structure (SMILES),Activity (Rattus norvegicus [1]),further results
CC1=C(/C(=C(\C(=O)N2CCCC2)c2ccccc2)c2ccccc2)C2CCC1C2 (configuration not stated),0%,–
O=C1C(c2ccccc2)=C(c2ccccc2)C2C3CCC(CC3)[C@@]12N1CCCCC1 (some centres not stated),100%,Activity (Rattus norvegicus [2]): Active
CN1CCN([C@]23C(=O)C(c4ccccc4)=C(c4ccccc4)[C@H]2C2CCC3C2)CC1 (relative stereo),–,Activity (Rattus norvegicus [3]): 75%; Activity (Rattus norvegicus [2]): Active
O=S1(=O)C(c2ccccc2)=C(c2ccccc2)C2C3CCC(C3)[C@]21N1CCCC1 (some centres not stated),75%,–
CC(C)=C/C(=C(\C(=O)N1CCCC1)c1ccccc1)c1ccccc1,100%,Activity (Rattus norvegicus [3]): inactive
O=C1C(c2cccs2)=C(c2cccs2)C2C3CCC(C3)[C@@]12N1CCCCC1 (some centres not stated),0%,–
O=C1C(c2ccccc2)=C(c2ccccc2)C2C3CCC(C3)C[C@@]12N1CCCCC1 (some centres not stated),100%,Activity (Rattus norvegicus [2]): Active
O=C(/C(=C(\C1=Cc2ccccc2CC1)c1ccccc1)c1ccccc1)N1CCCCC1,100%,–
O=c1c(-c2ccc(Cl)cc2)c1-c1ccc(Cl)cc1,inactive,–
O=C1C(c2ccccc2)=C(c2ccccc2)C2CC3CCC(C3)[C@@]12N1CCCC1 (some centres not stated),0%,–
COc1ccc(C2=C(c3ccc(OC)cc3)[C@H]3C4CCC(C4)[C@@]3(N3CCCC3)C2=O)cc1 (relative stereo),0%,–
O=S1(=O)C(c2ccc(Cl)cc2)=C1c1ccc(Cl)cc1,inactive,–
CN(C)[C@]12C(=O)C(c3ccccc3)=C(c3ccccc3)[C@H]1C1CCC2C1 (relative stereo),0%,–
O=C(/C(=C(\C1=CC2CCC(C1)C2)c1ccccc1)c1ccccc1)N1CCCCC1 (configuration not stated),0%,–
O=C1C(c2ccccc2)=C(c2ccccc2)C2C3CC(C4C=CCC43)[C@@]12N1CCCC1 (some centres not stated),0%,–
O=C1C(c2ccccc2)=C(c2ccccc2)C2CCc3ccccc3[C@@]12N1CCCC1 (some centres not stated),50%,–
O=C(/C(=C(\C1=CC2CCC1CC2)c1ccccc1)c1ccccc1)N1CCCCC1,0%,–
O=C1C(c2ccccc2)=C(c2ccccc2)C2C3CC(C[C@]12N1CCCC1)c1ccccc13 (some centres not stated),100%,Activity (Hamster [4]): 25%; Activity (Rattus norvegicus [2]): Active

Structure (SMILES),Activity (Rattus norvegicus [1]),further results
O=C(/C(=C(\C=C1CCCCC1)c1ccccc1)c1ccccc1)N1CCCC1,0%,–
O=C1C(c2ccc(Cl)cc2)=C(c2ccc(Cl)cc2)[C@H]2C3CCC(C3)[C@@]12N1CCCCC1 (relative stereo),0%,–
O=C1C(c2ccc(Cl)cc2)=C(c2ccc(Cl)cc2)[C@H]2C3CCC(C3)[C@@]12N1CCCC1 (relative stereo),0%,–
C[C@@]12C(c3ccccc3)=C(c3ccccc3)C(=O)[C@]1(N1CCCC1)C1CCC2C1 (relative stereo),–,Activity (Rattus norvegicus [3]): 0%
O=C1C(c2ccccc2)=C(c2ccccc2)[C@H]2C3CCC(C3)[C@@]12N1CCCCC1 (relative stereo),100%,Activity (Rattus norvegicus [5]): Active; Activity (Rattus norvegicus [6]): inactive; Activity (Hamster [7]): Active; Activity (Rattus norvegicus [8]): Active; Activity (Rattus norvegicus [9]): Active; Activity (Rattus norvegicus [10]): Active; Activity (Oryctolagus cuniculus): inactive; Activity (Rhesus monkey): Non-toxic; Activity (Hamster [4]): 100%; Activity (Hamster [11]): 25%; Activity (Rattus norvegicus [2]): Active; Activity (Rattus norvegicus [12]): Active; Activity (Rattus norvegicus [13]): Active; Activity (Rattus norvegicus [14]): Active; Activity (Canis familiaris): inactive
O=c1c(-c2ccccc2)c1-c1ccccc1,inactive,–
O=C(/C(=C(\C1=Cc2ccccc2CC1)c1ccccc1)c1ccccc1)N1CCCC1,–,Activity (Rattus norvegicus [15]): 100%; Activity (Rattus norvegicus [3]): inactive
O=C(/C(=C(\C=C1/CC=CCC1)c1ccccc1)c1ccccc1)N1CCCC1,0%,–
O=C(/C(=C(\C1=CCCCc2ccccc21)c1ccccc1)c1ccccc1)N1CCCC1,0%,–
O=C1C(c2ccccc2)=C(c2ccccc2)[C@H]2C3CCC(C3)[C@@]12N1CCOCC1 (relative stereo),0%,–
O=S1(=O)C(c2ccccc2)=C1c1ccccc1,inactive,–
COc1ccc(-c2c(-c3ccc(OC)cc3)c2=O)cc1,inactive,–
O=C1C(c2ccccc2)=C(c2ccccc2)[C@H]2C3CCC(C3)[C@@]12N1CCCCCC1 (relative stereo),100%,Activity (Hamster [4]): 0%; Activity (Rattus norvegicus [2]): Active
O=C(/C(=C(\C1=CCCc2ccccc21)c1ccccc1)c1ccccc1)N1CCCC1,0%,–
O=C1C(c2ccccc2)C(c2ccccc2)C2C3CCC(C3)[C@@]12N1CCCC1 (some centres not stated),25%,–
O=C1C(c2ccccc2)=C(c2ccccc2)[C@H]2C3CCC(C3)[C@@]12N1CCCC1 (relative stereo),100%,Activity (Hamster [4]): 0%; Activity (Rattus norvegicus [2]): Active
O=S1(=O)C(c2ccccc2)=C(c2ccccc2)C2C3CCC(C3)[C@]21N1CCCCC1 (some centres not stated),100%,–
O=S1(=O)C(c2ccc(Cl)cc2)=C(c2ccc(Cl)cc2)C2C3CCC(C3)[C@]21N1CCCC1 (some centres not stated),0%,–
